We go through six molecules from ChEMBL document CHEMBL4052621, “Identification of new anti-inflammatory agents based on nitrosporeusine natural products of marine origin” (Eur J Med Chem, 2017).

For orientation: IC50 means the concentration that gives 50% inhibition. As usually defined, the EC50 is the concentration at which the effect is half-maximal.

Activity calls are given as the source filed them. The rule behind the calls is not given here.

Assay [1] deals with RAW264.7. The assay can be described thus: Cytotoxicity against mouse RAW264.7 cells assessed as decrease in cell viability after 24 hrs by MTT assay. The assay is classed as cell-based. The conditions noted are these: RAW264.7, 24 h. The essentials: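 RAW264.7 macrophage viability after compound exposure was measured by MTT assay. IC50 (µM) was calculated and reported with a 95% confidence interval.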

Assay [2] relates to RAW264.7. The assay can be described thus: Antiinflammatory activity in mouse RAW264.7 cells assessed as inhibition of LPS-induced NO production after 24 hrs by Griess assay. The assay is classed as functional, cell-based. The following applies: for IC50: RAW264.7, 24 h. The essentials: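 LPS-stimulated RAW264.7 cells were co-treated with compound. Nitrite, a stable NO metabolite, was measured in culture medium with Griess reagent. IC50 (µM) was reported with a 95% confidence interval.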
In general terms: Griess reagent forms a coloured azo dye with nitrite.

Assay [3] deals with RAW264.7. Nature of the assay: Selectivity index, ratio IC50 for cytotoxicity against mouse RAW264.7 cells to IC50 for antiinflammatory activity in mouse RAW264.7 cells. The assay is classed as functional. The essentials: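 Ratio A/B in RAW 264.7 cells. A is the cytotoxicity IC50 from the MTT assay. B is the IC50 for inhibiting NO production in LPS-stimulated cells, with nitrite in the culture medium measured by Griess reagent. Both IC50s are reported with 95% confidence intervals.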

Assay [4] is described as follows: Antiviral activity against Influenza A virus A/WSN/33(H1N1) infected in MDCK cells at 50 uM preincubated for 15 mins measured after 1.5 days by CellTiter-Glo assay relative to control. Type of assay: functional, Influenza A virus (A/WSN/1933(H1N1)). (In general: Cellular ATP, detected with luciferase, serves as a proxy for viable cell number.)
The nature of assay [5]: Antiviral activity against Influenza A virus A/WSN/33(H1N1) infected in MDCK cells preincubated for 1 hr followed by compound wash measured after 48 hrs by plaque reduction assay. Type of assay: functional, cell-based, Influenza A virus (A/WSN/1933(H1N1)).
For assay [6], the system named is RAW264.7. Nature of the assay: Antiinflammatory activity in mouse RAW264.7 cells assessed as inhibition of LPS-induced IL-12 production at 50 uM after 24 hrs by phycoerythrin staining based flow cytometry. Type of assay: functional, cell-based. The essentials: (§1)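 Cytokine bead array on protein extracts of RAW 264.7 cells treated with LPS plus compound at 50 µM. Read-outs were IL-12, IL-6, TNF-α, MCP-1 and IFN-γ, referenced to LPS-treated cells. Mean ± SD, n = 3 independent experiments.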
(In general: Flow cytometry measures light scatter and fluorescence of single cells or particles in a stream.)

Assay [7] is filed under the species Mus musculus. Nature of the assay: Inhibition of LPS-induced NFkappaB phosphorylation in mouse RAW264.7 cells at 50 uM after 24 hrs by Western blot analysis. Type of assay: cell-based. The essentials: (§2)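 Protein was isolated from control, LPS, and LPS + compound (50 µM) RAW 264.7 cultures and immunoblotted. iNOS, COX-2 and phospho-NF-κB were quantified densitometrically against β-actin. Mean ± SD of 3 independent experiments, compared with LPS treatment.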

In assay [8] the test system is Mus musculus. Nature of the assay: Antiinflammatory activity in BALB/c mouse assessed as inhibition of LPS-induced IL-6 production at 10 mg/kg, ip pretreated for 3 days as single dose followed by LPS administration after 24 hrs by phycoerythrin staining based flow cytometry. The assay is classed as functional, organism-based.
In assay [9] the test system is RAW264.7. The assay can be described thus: Antiinflammatory activity in mouse RAW264.7 cells assessed as inhibition of LPS-induced ROS production after 24 hrs by CM-H2DCFDA dye based fluorescence assay. The assay is classed as functional, cell-based. Summed up:
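Intracellular ROS was measured in LPS-treated RAW 264.7 cells exposed to compounds at several doses. The read-out was mean fluorescence intensity, compared with LPS-treated cells. Data are mean ± SD of three independent experiments.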

The test system of assay [10] is RAW264.7. Nature of the assay: Antiinflammatory activity in mouse RAW264.7 cells assessed as inhibition of LPS-induced COX-2 production at 50 uM after 24 hrs by Western blot analysis. Type of assay: functional, cell-based. Summed up:
as §2

The test system of assay [11] is RAW264.7. The assay can be described thus: Antiinflammatory activity in mouse RAW264.7 cells assessed as inhibition of LPS-induced iNOS production at 50 uM after 24 hrs by Western blot analysis. Type of assay: functional, cell-based. The essentials: as §2
Assay [12] has as its system RAW264.7. The assay can be described thus: Antiinflammatory activity in mouse RAW264.7 cells assessed as inhibition of LPS-induced IL-6 production at 50 uM after 24 hrs by phycoerythrin staining based flow cytometry. The assay is classed as functional, cell-based. The essentials:
as §1

Assay [13] has as its system RAW264.7. Nature of the assay: Antiinflammatory activity in mouse RAW264.7 cells assessed as inhibition of LPS-induced TNF-alpha production at 50 uM after 24 hrs by phycoerythrin staining based flow cytometry. The assay is classed as functional, cell-based. The essentials:
as §1

Assay [14] relates to RAW264.7. Nature of the assay: Antiinflammatory activity in mouse RAW264.7 cells assessed as inhibition of LPS-induced […] production at 50 uM after 24 hrs by phycoerythrin staining based flow cytometry. Type of assay: functional, cell-based. The essentials: as §1
Assay [15] has as its system RAW264.7. The assay can be described thus: Antiinflammatory activity in mouse RAW264.7 cells assessed as inhibition of LPS-induced MCP-1 production at 50 uM after 24 hrs by phycoerythrin staining based flow cytometry. The assay is classed as functional, cell-based. The essentials:
as §1

Assay [16] deals with Mus musculus. Nature of the assay: Antiinflammatory activity in BALB/c mouse assessed as inhibition of LPS-induced IL-12 production at 10 mg/kg, ip pretreated for 3 days as single dose followed by LPS administration after 24 hrs by phycoerythrin staining based flow cytometry. The assay is classed as functional, organism-based.
Assay [17] has as its system Mus musculus. Nature of the assay: Antiinflammatory activity in BALB/c mouse assessed as inhibition of LPS-induced TNF-alpha production at 10 mg/kg, ip pretreated for 3 days as single dose followed by LPS administration after 24 hrs by phycoerythrin staining based flow cytometry. The assay is classed as functional, organism-based.
Assay [18] relates to Mus musculus. Nature of the assay: Antiinflammatory activity in BALB/c mouse assessed as inhibition of LPS-induced […] production at 10 mg/kg, ip pretreated for 3 days as single dose followed by LPS administration after 24 hrs by phycoerythrin staining based flow cytometry. Type of assay: functional, organism-based.
The subject of assay [19] is Mus musculus. The assay can be described thus: Antiinflammatory activity in BALB/c mouse assessed as inhibition of LPS-induced MCP-1 production at 10 mg/kg, ip pretreated for 3 days as single dose followed by LPS administration after 24 hrs by phycoerythrin staining based flow cytometry. The assay is classed as functional, organism-based.
The subject of assay [20] is RAW264.7. Nature of the assay: Antiinflammatory activity in mouse RAW264.7 cells assessed as inhibition of LPS-induced COX-2 production at 30 uM after 24 hrs by Western blot analysis. Type of assay: functional, cell-based. Summed up: (§3)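 Immunoblot of protein from RAW 264.7 cells under control, LPS, and LPS + enantiomer (30 µM) conditions. COX-2, iNOS and phospho-NF-κB bands were quantified by densitometry and normalised to β-actin. Mean ± SD from 3 independent experiments; p-values are versus LPS-treated cells.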

The test system of assay [21] is RAW264.7. Nature of the assay: Antiinflammatory activity in mouse RAW264.7 cells assessed as inhibition of LPS-induced iNOS production at 30 uM after 24 hrs by Western blot analysis. Type of assay: functional, cell-based. Summed up:
as §3

For assay [22], the species on record is Mus musculus. Nature of the assay: Inhibition of LPS-induced NFkappaB phosphorylation in mouse RAW264.7 cells at 30 uM after 24 hrs by Western blot analysis. Type of assay: cell-based. Summed up:
as §3

Assay [23] deals with RAW264.7. Nature of the assay: Antiinflammatory activity in mouse RAW264.7 cells assessed as inhibition of LPS-induced IL-12 production at 30 uM after 24 hrs by phycoerythrin staining based flow cytometry. Type of assay: functional, cell-based. The essentials:
(§4)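 LPS-stimulated RAW 264.7 cells were co-treated with enantiomers at 30 µM. Cell protein extracts were analysed by cytometric bead array for IL-12, IL-6, TNF-α, MCP-1 and IFN-γ and compared with LPS-only cells. Mean ± SD of three independent experiments.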

Assay [24] has as its system RAW264.7. Nature of the assay: Antiinflammatory activity in mouse RAW264.7 cells assessed as inhibition of LPS-induced IL-6 production at 30 uM after 24 hrs by phycoerythrin staining based flow cytometry. Type of assay: functional, cell-based. The essentials: as §4
The subject of assay [25] is RAW264.7. Nature of the assay: Antiinflammatory activity in mouse RAW264.7 cells assessed as inhibition of LPS-induced TNF-alpha production at 30 uM after 24 hrs by phycoerythrin staining based flow cytometry. Type of assay: functional, cell-based. The essentials: as §4
Assay [26] has as its system RAW264.7. Nature of the assay: Antiinflammatory activity in mouse RAW264.7 cells assessed as inhibition of LPS-induced […] production at 30 uM after 24 hrs by phycoerythrin staining based flow cytometry. Type of assay: functional, cell-based. Summed up: as §4
In assay [27] the test system is RAW264.7. Nature of the assay: Antiinflammatory activity in mouse RAW264.7 cells assessed as inhibition of LPS-induced MCP-1 production at 30 uM after 24 hrs by phycoerythrin staining based flow cytometry. Type of assay: functional, cell-based. The essentials: as §4

Take `O=C(S[C@@]12CC[C@H](O)[C@@H]1C(=O)NC2=O)c1ccc(O)cc1`: the IC50 with RAW264.7 [1] was found to be 1020 µM; with RAW264.7 [2], 71.8 µM. In the assay on RAW264.7 [3], the “Ratio IC50” value stood at 14.14. In addition, the Activity in [4] is on record as 18.6%.

As for `O=C(S[C@]12CC[C@H](O)[C@H]1C(=O)NC2=O)c1ccc(O)cc1`, the IC50 in the assay on RAW264.7 [1] came out at 1380 µM. In the assay on RAW264.7 [3], the “Ratio IC50” value was 9.85. In addition, the Activity in [4] was 30.9%. The molecule further showed an EC50 in assay [5] of 113 µM.

Molecule `CCOC(=O)C1=C[C@@H](OC(CC)CC)[C@H](NC(C)=O)[C@@H](N)C1.O=P(O)(O)O` [OSELTAMIVIR PHOSPHATE] came in with an Activity in assay [4] of 54%. In [5], this molecule displayed an EC50 of 67 µM.

Regarding `CC(=O)OC1CC[C@]2(SC(=O)c3ccc(F)cc3)C(=O)NC(=O)[C@H]12` (stereo partly drawn), the IC50 with RAW264.7 [1] was found to be 12100 µM; in the assay with RAW264.7 [2] it was 34.3 µM. Moreover, the inhibition result in the assay with RAW264.7 [6], in the assay filed under Mus musculus [7], in the assay with Mus musculus [8], in the assay on RAW264.7 [10], with RAW264.7 [11] and in the assay with RAW264.7 [12] was “Active” in each case. The inhibition entry in the assay with RAW264.7 [13], in the assay with RAW264.7 [14], in the assay on RAW264.7 [15], in the assay on Mus musculus [16], in the assay on Mus musculus [17] and in the assay with Mus musculus [18] was “Active” each time. Moreover, the inhibition result in the assay with Mus musculus [19] is “Active”. The “Ratio IC50” value in the assay on RAW264.7 [3] was 353.8076. For the same molecule, in the assay with RAW264.7 [9], the inhibition result is “Dose-dependent effect”.

In the case of `O=C(S[C@]12CC[C@H](O)[C@H]1C(=O)NC2=O)c1cccs1` (relative stereo), the IC50 in the assay on RAW264.7 [1] was determined as 10900 µM; in the assay on RAW264.7 [2] it was 36.6 µM. In addition, the inhibition entry in the assay with RAW264.7 [6], in the assay listed under Mus musculus [7], in the assay with Mus musculus [8], in the assay on RAW264.7 [10], with RAW264.7 [11] and in the assay with RAW264.7 [12] was “Active” in each case. For the same molecule, the inhibition entry in the assay on RAW264.7 [13], with RAW264.7 [14], in the assay on RAW264.7 [15], in the assay with Mus musculus [16], with Mus musculus [17] and in the assay with Mus musculus [18] was “Active” throughout. In the assay on Mus musculus [19], the inhibition entry was “Active”. In the assay with RAW264.7 [3], the “Ratio IC50” value is 297.0519. Moreover, the inhibition entry in the assay with RAW264.7 [9] is “Dose-dependent effect”.

Consider `CC(=O)O[C@H]1CC[C@@]2(SC(=O)c3ccc(F)cc3)C(=O)NC(=O)[C@@H]12`, for which the inhibition entry in the assay on RAW264.7 [2], with RAW264.7 [20], with RAW264.7 [21], in the assay listed under Mus musculus [22], in the assay on RAW264.7 [23] and in the assay on RAW264.7 [24] was “Active” in each case. Further, the inhibition result with RAW264.7 [25], with RAW264.7 [26] and in the assay on RAW264.7 [27] was “Active” each time.
